target: D(2) dopamine receptor (Rattus norvegicus) (UniProt P61169); assay: Agonist activity at rat dopamine D2short receptor expressed in CHO-K1 cells assessed as stimulation of [35S]GTPgammaS binding by liquid scintillation counting relative to dopamine; type: functional, cell-based
How it was run: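 Membranes from CHO-K1 cells stably expressing the receptor were prepared by sonication in Tris buffer (pH 7.4, with NaCl, KCl, MgCl2 and EDTA). They were incubated with 0.2 nM [35S]GTPγS, 10 µM GDP and a compound concentration series for 90 min at 25 °C. Samples were filtered on GF/B and washed with ice-cold phosphate buffer before scintillation counting. Curves were fitted by non-linear regression. Means ± SEM come from ≥2 independent experiments, each in duplicate.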

D(2) dopamine receptor (Rattus norvegicus), sequence (P61169 whole entry): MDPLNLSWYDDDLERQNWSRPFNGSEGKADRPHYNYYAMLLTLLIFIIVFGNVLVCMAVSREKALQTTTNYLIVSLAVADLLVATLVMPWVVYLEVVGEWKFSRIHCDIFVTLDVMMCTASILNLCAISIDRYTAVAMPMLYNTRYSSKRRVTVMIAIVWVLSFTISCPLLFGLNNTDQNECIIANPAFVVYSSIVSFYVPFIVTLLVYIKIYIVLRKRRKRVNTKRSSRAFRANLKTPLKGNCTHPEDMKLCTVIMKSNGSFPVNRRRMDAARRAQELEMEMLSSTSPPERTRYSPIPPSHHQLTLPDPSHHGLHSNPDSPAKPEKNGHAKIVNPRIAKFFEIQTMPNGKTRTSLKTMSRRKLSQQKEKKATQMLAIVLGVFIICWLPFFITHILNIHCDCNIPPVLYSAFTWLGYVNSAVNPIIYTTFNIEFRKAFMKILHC

Row | SMILES | Efficacy
1 | CCN1CCc2cc(-c3ccccc3)cc3c2[C@H]1Cc1ccc(O)c(O)c1-3 | 72%
2 | CCCN1CCc2cc(-c3ccc(O)cc3)cc3c2[C@H]1Cc1ccc(O)c(O)c1-3 | 99%
3 | CCCN1CCc2cc(C)cc3c2[C@H]1Cc1ccc(O)c(O)c1-3 | 65%
4 | CN1CCc2cccc3c2[C@H]1Cc1ccc(O)c(O)c1-3 | 58%
5 | CCN1CCc2cc(C)cc3c2[C@H]1Cc1ccc(O)c(O)c1-3 | 112%
6 | CCCN1CCc2cc(-c3ccccc3)cc3c2[C@H]1Cc1ccc(O)c(O)c1-3 | 100%
7 | CCN1CCc2cc(-c3ccc(O)cc3)cc3c2[C@H]1Cc1ccc(O)c(O)c1-3 | 112%

target: D(1A) dopamine receptor (Homo sapiens, UniProt P21728); assay: Displacement of [3H]SCH23390 from dopamine D1 receptor expressed in Ltk deficient fibroblast cells by liquid scintillation counting; type: cell-based
Sequence (P21728 whole entry): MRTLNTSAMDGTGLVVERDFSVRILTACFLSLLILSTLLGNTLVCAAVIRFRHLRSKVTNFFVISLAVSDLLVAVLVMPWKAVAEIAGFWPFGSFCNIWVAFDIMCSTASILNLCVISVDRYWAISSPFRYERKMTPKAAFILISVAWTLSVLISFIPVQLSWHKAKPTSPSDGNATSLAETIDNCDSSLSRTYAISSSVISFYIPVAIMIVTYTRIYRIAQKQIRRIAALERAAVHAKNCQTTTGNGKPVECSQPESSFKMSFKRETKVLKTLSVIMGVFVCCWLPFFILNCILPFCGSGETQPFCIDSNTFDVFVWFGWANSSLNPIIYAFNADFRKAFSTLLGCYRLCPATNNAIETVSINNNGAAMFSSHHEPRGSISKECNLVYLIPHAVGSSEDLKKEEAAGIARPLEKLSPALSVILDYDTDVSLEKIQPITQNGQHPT

Row | SMILES | Ki
8 | CCN1CCc2cc(-c3ccccc3)cc3c2[C@H]1Cc1ccc(O)c(O)c1-3 | 31 nM
9 | CN1CCc2cc(-c3ccccc3)cc3c2[C@H]1Cc1ccc(O)c(O)c1-3 | 88 nM
10 | CCCN1CCc2cc(-c3ccc(O)cc3)cc3c2[C@H]1Cc1ccc(O)c(O)c1-3 | 94 nM
11 | CCCN1CCc2cc(C)cc3c2[C@H]1Cc1ccc(O)c(O)c1-3 | 278 nM
12 | CCN1CCc2cc(C)cc3c2[C@H]1Cc1ccc(O)c(O)c1-3 | 1340 nM
13 | CN1CCc2cc(-c3ccc(O)cc3)cc3c2[C@H]1Cc1ccc(O)c(O)c1-3 | 755 nM
14 | CCCN1CCc2cc(-c3ccccc3)cc3c2[C@H]1Cc1ccc(O)c(O)c1-3 | 669 nM
15 | CCN1CCc2cc(-c3ccc(O)cc3)cc3c2[C@H]1Cc1ccc(O)c(O)c1-3 | 124 nM

target: T1, D(2) dopamine receptor (Rattus norvegicus, UniProt P61169); assay: Displacement of [3H]raclopride from rat dopamine D2short receptor expressed in CHO-K1 cells by liquid scintillation counting; type: cell-based
T1 sequence (P61169 whole entry): as the sequence (P61169 whole entry) above

Row | SMILES | Ki
16 | CCN1CCc2cc(-c3ccccc3)cc3c2[C@H]1Cc1ccc(O)c(O)c1-3 | 14 nM
17 | CCCN1CCc2cc(-c3ccc(O)cc3)cc3c2[C@H]1Cc1ccc(O)c(O)c1-3 | 2 nM
18 | CCCN1CCc2cc(C)cc3c2[C@H]1Cc1ccc(O)c(O)c1-3 | 9.2 nM
19 | CCN1CCc2cc(C)cc3c2[C@H]1Cc1ccc(O)c(O)c1-3 | 115 nM
20 | CCCN1CCc2cc(-c3ccccc3)cc3c2[C@H]1Cc1ccc(O)c(O)c1-3 | 192 nM
21 | CCN1CCc2cc(-c3ccc(O)cc3)cc3c2[C@H]1Cc1ccc(O)c(O)c1-3 | 1.5 nM

target: T1, D(2) dopamine receptor; assay: Agonist activity at rat dopamine D2short receptor expressed in CHO-K1 cells assessed as stimulation of [35S]GTPgammaS binding by liquid scintillation counting; type: functional, cell-based

Row | SMILES | EC50
22 | CCN1CCc2cc(-c3ccccc3)cc3c2[C@H]1Cc1ccc(O)c(O)c1-3 | 51 nM
23 | CN1CCc2cc(-c3ccccc3)cc3c2[C@H]1Cc1ccc(O)c(O)c1-3 | 23 nM
24 | CCCN1CCc2cc(-c3ccc(O)cc3)cc3c2[C@H]1Cc1ccc(O)c(O)c1-3 | 12 nM
25 | CCCN1CCc2cc(C)cc3c2[C@H]1Cc1ccc(O)c(O)c1-3 | 40 nM
26 | CCN1CCc2cc(C)cc3c2[C@H]1Cc1ccc(O)c(O)c1-3 | 480 nM
27 | CN1CCc2cc(-c3ccc(O)cc3)cc3c2[C@H]1Cc1ccc(O)c(O)c1-3 | 8.5 nM
28 | CCCN1CCc2cc(-c3ccccc3)cc3c2[C@H]1Cc1ccc(O)c(O)c1-3 | 577 nM
29 | Cc1cc2c3c(c1)-c1c(ccc(O)c1O)C[C@H]3N(C)CC2 | 43 nM
30 | CCN1CCc2cc(-c3ccc(O)cc3)cc3c2[C@H]1Cc1ccc(O)c(O)c1-3 | 8.7 nM

system: not listed separately; assay: Selectivity index, ratio of Ki for dopamine D1 receptor to Ki for rat dopamine D2short receptor

Row | SMILES | Ratio Ki
31 | CCN1CCc2cc(-c3ccccc3)cc3c2[C@H]1Cc1ccc(O)c(O)c1-3 | 2.2
32 | CN1CCc2cc(-c3ccccc3)cc3c2[C@H]1Cc1ccc(O)c(O)c1-3 | 7.5
33 | CCCN1CCc2cc(-c3ccc(O)cc3)cc3c2[C@H]1Cc1ccc(O)c(O)c1-3 | 47
34 | CCCN1CCc2cc(C)cc3c2[C@H]1Cc1ccc(O)c(O)c1-3 | 30
35 | CCN1CCc2cc(C)cc3c2[C@H]1Cc1ccc(O)c(O)c1-3 | 12
36 | CN1CCc2cc(-c3ccc(O)cc3)cc3c2[C@H]1Cc1ccc(O)c(O)c1-3 | 182
37 | CCCN1CCc2cc(-c3ccccc3)cc3c2[C@H]1Cc1ccc(O)c(O)c1-3 | 3.5
38 | CCN1CCc2cc(-c3ccc(O)cc3)cc3c2[C@H]1Cc1ccc(O)c(O)c1-3 | 83
